Assay results taken from ChEMBL document CHEMBL1122354, “Synthesis and antiarrhythmic activity of new [(dialkylamino)alkyl]pyridylacetamides” (1983).
The source made the active and inactive calls. The rule behind the calls is not given here.

Experiments:
Canis familiaris [1] = assay: Antiarrhythmic potential in conscious dogs; type: functional, Canis lupus familiaris, Heart
Outline: (§1)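 Mongrel dogs with experimental myocardial infarction, conscious, with ventricular tachycardia or runs of VT. Dosed 50 mg/kg orally as solution in distilled water or acacia gum during the acute phase (16–36 h). Positive response means ≥60% suppression of ventricular arrhythmias or induction of sinus rhythm. The duration of effect was recorded in min.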

Canis familiaris [2] = assay: Intracardiac conduction in anesthetized dogs, measured as SH; SH being the atrial His bundle conduction time; type: functional, Canis lupus familiaris, Atrioventricular bundle
Outline: (§2)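 Mongrel dogs under sodium pentobarbital anesthesia. His bundle electrogram recorded via left heart catheterization. His potentials recorded before dosing and 5 and 15 min after each intravenous dose, at different pacing rates. SH (stimulus to His deflection) and HV intervals measured.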

Canis familiaris [3] = assay: (§3) Intracardiac conduction in anesthetized dogs, measured as HV; HV being the conduction time in specific intraventricular tissue; type: functional, Canis lupus familiaris, Cardiac ventricle; outline: as §2
Canis familiaris [4] = assay: Antiarrhythmic potential in conscious dogs; value ranges from +20 to +270; type: functional, Canis lupus familiaris, Heart; outline: as §1
Canis familiaris [5] = assay: Intracardiac conduction in anesthetized dogs, measured as HV; HV being the conduction time in specific intraventricular tissue; value ranges from +25 to +30; type: functional, Canis lupus familiaris, Cardiac ventricle; outline: as §2
Canis familiaris [6] = assay: Intracardiac conduction in anesthetized dogs, measured as SH; SH being the atrial His bundle conduction time; value ranges from +15 to +20; type: functional, Canis lupus familiaris, Atrioventricular bundle; outline: as §2
Canis familiaris [7] = assay: Antiarrhythmic potential in conscious dogs; value ranges from +45 to +360; type: functional, Canis lupus familiaris, Heart; outline: as §1
Canis familiaris [8] = assay: Intracardiac conduction in anesthetized dogs, measured as HV; HV being the conduction time in specific intraventricular tissue; value ranges from +45 to +100; type: functional, Canis lupus familiaris, Cardiac ventricle; outline: as §2
Canis familiaris [9] = assay: Intracardiac conduction in anesthetized dogs, measured as SH; SH being the atrial His bundle conduction time; value ranges from +40 to +100; type: functional, Canis lupus familiaris, Atrioventricular bundle; outline: as §2
Canis familiaris [10] = assay: Intracardiac conduction in anesthetized dogs, measured as SH; SH being the atrial His bundle conduction time; Value ranges from +0 to +10; type: functional, Canis lupus familiaris, Atrioventricular bundle; outline: as §2
Canis familiaris [11] = assay: Antiarrhythmic potential in conscious dogs; inactive.; type: functional, organism-based; conditions: Canis lupus familiaris; Heart; outline: as §1
Canis familiaris [12] = assay: as §3; type: functional, Canis lupus familiaris, Cardiac ventricle; design: concentration or dose not given beside the values; outline: as §2
Canis familiaris [13] = assay: Antiarrhythmic potential in conscious dogs; value ranges from +80 to +360; type: functional, Canis lupus familiaris, Heart; outline: as §1
Canis familiaris [14] = assay: Intracardiac conduction in anesthetized dogs, measured as HV; HV being the conduction time in specific intraventricular tissue; value ranges from +100 to +210; type: functional, Canis lupus familiaris, Cardiac ventricle; outline: as §2
Canis familiaris [15] = assay: Intracardiac conduction in anesthetized dogs, measured as SH; SH being the atrial His bundle conduction time; value ranges from +70 to +120; type: functional, Canis lupus familiaris, Atrioventricular bundle; outline: as §2
Canis familiaris [16] = assay: Antiarrhythmic potential in conscious dogs; value ranges from +120 to +380; type: functional, Canis lupus familiaris, Heart; outline: as §1
Canis familiaris [17] = assay: Intracardiac conduction in anesthetized dogs, measured as HV; HV being the conduction time in specific intraventricular tissue value ranges from +20 to +30; type: functional, Canis lupus familiaris, Cardiac ventricle; outline: as §2
Canis familiaris [18] = assay: Intracardiac conduction in anesthetized dogs, measured as SH; SH being the atrial His bundle conduction time value ranges from +15 to +35; type: functional, Canis lupus familiaris, Atrioventricular bundle; outline: as §2
Canis familiaris [19] = assay: Antiarrhythmic potential in conscious dogs; Inactive.; type: functional, organism-based; conditions: Canis lupus familiaris; Heart; outline: as §1
Canis familiaris [20] = assay: Intracardiac conduction in anesthetized dogs, measured as HV; HV being the conduction time in specific intraventricular tissue; value ranges from + 60 to+135; type: functional, Canis lupus familiaris, Cardiac ventricle; outline: as §2
Canis familiaris [21] = assay: Antiarrhythmic potential in conscious dogs; was tested and found that after 90 min the dogs died.; type: functional, Canis lupus familiaris, Heart
Canis familiaris [22] = assay: Intracardiac conduction in anesthetized dogs, measured as SH; SH being the atrial His bundle conduction time; Value ranges from +8 to +100; type: functional, Canis lupus familiaris, Atrioventricular bundle; outline: as §2
Canis familiaris [23] = assay: Antiarrhythmic potential in conscious dogs; the value ranges from +30 to +60; type: functional, Canis lupus familiaris, Heart
Canis familiaris [24] = assay: Antiarrhythmic potential in conscious dogs was calculated and found that after 60 minutes the dogs died.; type: functional, Canis lupus familiaris, Heart
Canis familiaris [25] = assay: Intracardiac conduction in anesthetized dogs, measured as SH; SH being the atrial His bundle conduction time; value ranges from +50 to +85; type: functional, Canis lupus familiaris, Atrioventricular bundle; outline: as §2
Canis familiaris [26] = assay: Intracardiac conduction in anesthetized dogs, measured as HV; HV being the conduction time in specific intraventricular tissue; value ranges from 35-80; type: functional, Canis lupus familiaris, Cardiac ventricle; outline: as §2
Canis familiaris [27] = assay: Antiarrhythmic potential in conscious dogs; value ranges from 210-270; type: functional, Canis lupus familiaris, Heart; outline: as §1
Canis familiaris [28] = assay: Intracardiac conduction in anesthetized dogs, measured as SH; SH being the atrial His bundle conduction time; value ranges from +30 to +-55; type: functional, Canis lupus familiaris, Atrioventricular bundle; outline: as §2
Canis familiaris [29] = assay: Antiarrhythmic potential in conscious dogs; the value ranges from +8 to +-240; type: functional, Canis lupus familiaris, Heart; outline: as §1
Canis familiaris [30] = assay: Antiarrhythmic potential in conscious dogs; value ranges from +50 to +60; type: functional, Canis lupus familiaris, Heart; outline: as §1
Canis familiaris [31] = assay: Antiarrhythmic potential in conscious dogs; value ranges from +155 to +300; type: functional, Canis lupus familiaris, Heart; outline: as §1
Canis familiaris [32] = assay: Intracardiac conduction in anesthetized dogs, measured as SH; SH being the atrial His bundle conduction time; value ranges from +10 to +50; type: functional, Canis lupus familiaris, Atrioventricular bundle; outline: as §2
Canis familiaris [33] = assay: Intracardiac conduction in anesthetized dogs, measured as HV; HV being the conduction time in specific intraventricular tissue; value ranges from +2 to +-50; type: functional, Canis lupus familiaris, Cardiac ventricle; outline: as §2
Canis familiaris [34] = assay: Antiarrhythmic potential in conscious dogs; value ranges from +190 to +270; type: functional, Canis lupus familiaris, Heart; outline: as §1
Canis familiaris [35] = assay: Intracardiac conduction in anesthetized dogs, measured as HV; HV being the conduction time in specific intraventricular tissue; Value ranges from 20-33; type: functional, Canis lupus familiaris, Cardiac ventricle; outline: as §2
Canis familiaris [36] = assay: Antiarrhythmic potential in conscious dogs;Value ranges from +27 to +280; type: functional, Canis lupus familiaris, Heart; outline: as §1
Canis familiaris [37] = assay: Intracardiac conduction in anesthetized dogs, measured as SH; SH being the atrial His bundle conduction time; Value ranges from +20 to +70; type: functional, Canis lupus familiaris, Atrioventricular bundle; outline: as §2
Canis familiaris [38] = assay: Antiarrhythmic potential in conscious dogs; value ranges from +165 to +405; type: functional, Canis lupus familiaris, Heart; outline: as §1
Canis familiaris [39] = assay: Intracardiac conduction in anesthetized dogs, measured as HV; HV being the conduction time in specific intraventricular tissue; value ranges from +0 to +30; type: functional, Canis lupus familiaris, Cardiac ventricle; outline: as §2
Canis familiaris [40] = assay: Intracardiac conduction in anesthetized dogs, measured as SH; SH being the atrial His bundle conduction time; value ranges from +25 to +30; type: functional, Canis lupus familiaris, Atrioventricular bundle; outline: as §2
Canis familiaris [41] = assay: Intracardiac conduction in anesthetized dogs, measured as SH; SH being the atrial His bundle conduction time; value ranges from +4 to +-85; type: functional, Canis lupus familiaris, Atrioventricular bundle; outline: as §2

SMILES: CC(C)CC(CCCN(C(C)C)C(C)C)(C(N)=O)c1ccccn1 (stereo unspecified)
- Actual duraction (Canis familiaris [1]): 30 min
- Variation/Control (Canis familiaris [2]): 15%
- Variation/Control (Canis familiaris [3]): 0%

SMILES: CC(C)CC(CCN1C(C)CCCC1C)(C(N)=O)c1ccccn1 (stereo unspecified)
- Actual duraction (Canis familiaris [4]): 270 min
- Variation/Control (Canis familiaris [5]): 30%
- Variation/Control (Canis familiaris [6]): 20%

SMILES: CC(C)N(CCC(CC1CCCCC1)(C(N)=O)c1ccccn1)C(C)C (stereo unspecified)
- Actual duraction (Canis familiaris [7]): 360 min
- Variation/Control (Canis familiaris [8]): 100%
- Variation/Control (Canis familiaris [9]): 100%

SMILES: CC(C)CC(CCN1CCOCC1)(C(N)=O)c1ccccn1 (stereo unspecified)
- Variation/Control (Canis familiaris [10]): 10%
- Actual duraction (Canis familiaris [11]): inactive
- Variation/Control (Canis familiaris [3]): 0%

SMILES: CCC(C)C(CCN(C(C)C)C(C)C)(C(N)=O)c1ccccn1 (stereo unspecified)
- Variation/Control (Canis familiaris [12]): 30%
- Actual duraction (Canis familiaris [1]): 240 min
- Variation/Control (Canis familiaris [2]): 0%

SMILES: CC(C)CC(CCN(C(C)C)C(C)C)(C(N)=O)c1cccnc1 (stereo unspecified)
- Actual duraction (Canis familiaris [1]): 45 min
- Variation/Control (Canis familiaris [2]): 20%
- Variation/Control (Canis familiaris [3]): 25%

SMILES: CC(C)N(CCC(C(N)=O)(c1ccccn1)C(C)C)C(C)C (stereo unspecified)
- Variation/Control (Canis familiaris [12]): 0%
- Variation/Control (Canis familiaris [2]): 10%
- Actual duraction (Canis familiaris [13]): 360 min

SMILES: CCCCCC(CCN(C(C)C)C(C)C)(C(N)=O)c1ccccn1 (stereo unspecified)
- Actual duraction (Canis familiaris [1]): 180 min
- Variation/Control (Canis familiaris [14]): 210%
- Variation/Control (Canis familiaris [15]): 120%

SMILES: CC(C)CC(CCN(C(C)C)C(C)C)(C(N)=O)c1ccccn1 (stereo unspecified) [PENTISOMIDE]
- Actual duraction (Canis familiaris [16]): 380 min
- Variation/Control (Canis familiaris [17]): 30%
- Variation/Control (Canis familiaris [18]): 35%

SMILES: CCCN(CCC)CCC(CC(C)C)(C(N)=O)c1ccccn1 (stereo unspecified)
- Variation/Control (Canis familiaris [12]): 0%
- Variation/Control (Canis familiaris [2]): 20%
- Actual duraction (Canis familiaris [19]): inactive

SMILES: CCC(C)N(CCC(CC(C)C)(C(N)=O)c1ccccn1)C(C)CC (stereo unspecified)
- Variation/Control (Canis familiaris [20]): 135%
- Actual duraction (Canis familiaris [21]): 90 min
- Variation/Control (Canis familiaris [22]): 100%

SMILES: CC(C)N(CCC(C(N)=O)(c1ccccc1)c1ccccn1)C(C)C (stereo unspecified) [DISOPYRAMIDE]
- Actual duraction (Canis familiaris [23]): 60 min

SMILES: CC(C)CC(CCN(C1CCCCC1)C1CCCCC1)(C(N)=O)c1ccccn1 (stereo unspecified)
- Variation/Control (Canis familiaris [12]): 75%
- Variation/Control (Canis familiaris [2]): 45%
- Actual duraction (Canis familiaris [24]): 60 min

SMILES: CC(C)N(CCC(Cc1ccccc1)(C(N)=O)c1ccccn1)C(C)C (stereo unspecified)
- Variation/Control (Canis familiaris [25]): 85%
- Variation/Control (Canis familiaris [26]): 80%
- Actual duraction (Canis familiaris [11]): inactive

SMILES: CC(C)N(CCC(C(N)=O)(c1ccccn1)C1CCCCC1)C(C)C (stereo unspecified)
- Actual duraction (Canis familiaris [27]): 270 min
- Variation/Control (Canis familiaris [12]): 40%
- Variation/Control (Canis familiaris [28]): 55%

SMILES: CC(C)CC(CCN(C(C)C)C(C)C)(C(N)=O)c1ccncc1 (stereo unspecified)
- Variation/Control (Canis familiaris [12]): 45%
- Actual duraction (Canis familiaris [29]): 240 min
- Variation/Control (Canis familiaris [2]): 110%

SMILES: C=C[C@H]1CN2CC[C@H]1C[C@@H]2[C@@H](O)c1ccnc2ccc(OC)cc12 [QUINIDINE]
- Actual duraction (Canis familiaris [30]): 60 min

SMILES: CCC(CCN(C(C)C)C(C)C)(C(N)=O)c1ccccn1 (stereo unspecified)
- Variation/Control (Canis familiaris [12]): 0%
- Variation/Control (Canis familiaris [2]): 20%
- Actual duraction (Canis familiaris [31]): 300 min

SMILES: CCN(CC)CCC(CC(C)C)(C(N)=O)c1ccccn1 (stereo unspecified)
- Variation/Control (Canis familiaris [12]): 0%
- Variation/Control (Canis familiaris [2]): 15%
- Actual duraction (Canis familiaris [11]): inactive

SMILES: CC(C)N(CCC(C(N)=O)c1ccccn1)C(C)C (stereo unspecified)
- Variation/Control (Canis familiaris [12]): 0%
- Variation/Control (Canis familiaris [2]): 0%
- Actual duraction (Canis familiaris [11]): inactive

SMILES: CCCC(CCN(C(C)C)C(C)C)(C(N)=O)c1ccccn1 (stereo unspecified)
- Actual duraction (Canis familiaris [1]): 35 min
- Variation/Control (Canis familiaris [2]): 15%
- Variation/Control (Canis familiaris [3]): 0%

SMILES: CC(C)CCC(CCN(C(C)C)C(C)C)(C(N)=O)c1ccccn1 (stereo unspecified)
- Variation/Control (Canis familiaris [32]): 50%
- Variation/Control (Canis familiaris [33]): 50%
- Actual duraction (Canis familiaris [34]): 270 min

SMILES: CCC(CC)C(CCN(C(C)C)C(C)C)(C(N)=O)c1ccccn1 (stereo unspecified)
- Variation/Control (Canis familiaris [35]): 33%
- Actual duraction (Canis familiaris [36]): 280 min
- Variation/Control (Canis familiaris [37]): 70%

SMILES: CC(C)N(CCC(CC(C)(C)C)(C(N)=O)c1ccccn1)C(C)C (stereo unspecified)
- Actual duraction (Canis familiaris [38]): 405 min
- Variation/Control (Canis familiaris [39]): 30%
- Variation/Control (Canis familiaris [40]): 30%

SMILES: CC(C)CC(CCN(C(C)C)C1CCCCC1)(C(N)=O)c1ccccn1 (stereo unspecified)
- Variation/Control (Canis familiaris [12]): 50%
- Actual duraction (Canis familiaris [1]): 300 min
- Variation/Control (Canis familiaris [41]): 85%
